{
  "source": "ChEMBL document CHEMBL2331324",
  "about": "“Synthesis and biological evaluation of guanidino analogues of roscovitine” (Eur J Med Chem, 2013)",
  "key": {"[1]": {"target": "Myosin light chain kinase, smooth muscle (Homo sapiens) (UniProt Q15746)", "test": "Inhibition of recombinant SMMLCK (unknown origin) assessed as residual activity using [gamma-33P]ATP as substrate at 1 uM", "procedure,_shortened": "(§1)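 Kinase panel screen with each compound at 1 µM, in duplicate. Reactions were started with [γ-33P]ATP (800 cpm/pmol) at 5, 20 or 50 µM, chosen per enzyme to be at or below its ATP Km. Reactions were stopped with phosphoric acid and spotted onto P81 filters. Results are given as residual kinase activity.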"}, "[2]": {"target": "Eukaryotic elongation factor 2 kinase (Homo sapiens) (UniProt O00418)", "test": "Inhibition of recombinant EF2K (unknown origin) assessed as residual activity using [gamma-33P]ATP as substrate at 1 uM", "procedure,_shortened": "(§2)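 Recombinant kinase panel screened at 1 µM in duplicate. Reactions started with [γ-33P]ATP (800 cpm/pmol) at 5, 20 or 50 µM, chosen to sit at or below each enzyme's ATP Km. Stopped with phosphoric acid and spotted onto P81 filters. Result given as residual kinase activity.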"}, "[3]": {"target": "Mitogen-activated protein kinase 15 (Homo sapiens) (UniProt Q8TD08)", "sequence (Q8TD08 whole entry)": "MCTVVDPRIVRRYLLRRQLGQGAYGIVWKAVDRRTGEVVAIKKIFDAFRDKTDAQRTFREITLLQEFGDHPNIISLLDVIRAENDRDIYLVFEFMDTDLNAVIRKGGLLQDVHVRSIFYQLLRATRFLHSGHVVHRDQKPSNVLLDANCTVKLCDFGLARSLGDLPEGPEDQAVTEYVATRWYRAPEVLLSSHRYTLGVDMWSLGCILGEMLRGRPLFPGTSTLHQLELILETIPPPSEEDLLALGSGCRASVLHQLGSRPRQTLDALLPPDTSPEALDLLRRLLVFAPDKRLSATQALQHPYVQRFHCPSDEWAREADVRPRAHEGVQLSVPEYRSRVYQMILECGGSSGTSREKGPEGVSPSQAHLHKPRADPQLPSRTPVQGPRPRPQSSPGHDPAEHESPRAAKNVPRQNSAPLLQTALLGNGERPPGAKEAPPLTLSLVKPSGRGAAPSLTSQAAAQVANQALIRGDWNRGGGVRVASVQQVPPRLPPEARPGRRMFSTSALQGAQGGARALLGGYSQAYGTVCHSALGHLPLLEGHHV", "test": "Inhibition of recombinant ERK8 (unknown origin) assessed as residual activity using [gamma-33P]ATP as substrate at 1 uM", "procedure,_shortened": "as §2"}, "[4]": {"target": "MAP/microtubule affinity-regulating kinase 4 (Homo sapiens) (UniProt Q96L34)", "test": "Inhibition of recombinant MARK4 (unknown origin) assessed as residual activity using [gamma-33P]ATP as substrate at 1 uM", "procedure,_shortened": "(§3)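 Selectivity panel run under previously published conditions. Screened at 1 μM in duplicate. Reactions started with [γ-33P]ATP (800 cpm/pmol) at 5, 20 or 50 μM, chosen to be at or below each enzyme's ATP Km. Stopped with phosphoric acid, spotted onto P81 filters. Result expressed as residual kinase activity.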"}, "[5]": {"target": "3-phosphoinositide-dependent protein kinase 1 (Homo sapiens) (UniProt O15530)", "test": "Inhibition of recombinant PDK1 (unknown origin) assessed as residual activity using [gamma-33P]ATP as substrate at 1 uM"}, "[6]": {"target": "Tyrosine-protein kinase CSK (Homo sapiens) (UniProt P41240)", "test": "Inhibition of recombinant CSK (unknown origin) assessed as residual activity using [gamma-33P]ATP as substrate at 1 uM", "procedure,_shortened": "as §2"}, "[7]": {"target": "Inhibitor of nuclear factor kappa-B kinase subunit beta (Homo sapiens) (UniProt O14920)", "sequence (O14920 whole entry)": "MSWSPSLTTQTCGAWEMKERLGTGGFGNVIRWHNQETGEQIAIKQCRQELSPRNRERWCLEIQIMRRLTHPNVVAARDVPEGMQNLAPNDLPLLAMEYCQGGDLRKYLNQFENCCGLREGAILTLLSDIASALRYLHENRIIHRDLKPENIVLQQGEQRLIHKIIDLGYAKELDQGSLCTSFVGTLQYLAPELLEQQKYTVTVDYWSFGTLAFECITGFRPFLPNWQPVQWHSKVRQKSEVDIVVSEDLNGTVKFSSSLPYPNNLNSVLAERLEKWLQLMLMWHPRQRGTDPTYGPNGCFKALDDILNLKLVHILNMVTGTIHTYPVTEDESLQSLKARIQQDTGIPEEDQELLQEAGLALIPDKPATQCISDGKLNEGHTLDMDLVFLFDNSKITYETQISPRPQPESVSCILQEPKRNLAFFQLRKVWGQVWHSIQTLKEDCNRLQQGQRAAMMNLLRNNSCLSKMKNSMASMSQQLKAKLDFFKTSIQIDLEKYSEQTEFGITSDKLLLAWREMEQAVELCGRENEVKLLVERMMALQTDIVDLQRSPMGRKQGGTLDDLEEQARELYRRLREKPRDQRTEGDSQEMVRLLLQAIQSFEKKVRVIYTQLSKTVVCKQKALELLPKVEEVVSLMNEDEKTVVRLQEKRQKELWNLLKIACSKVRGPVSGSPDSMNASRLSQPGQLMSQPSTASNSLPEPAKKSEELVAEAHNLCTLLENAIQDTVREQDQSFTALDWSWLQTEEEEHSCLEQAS", "test": "Inhibition of recombinant IKKbeta (unknown origin) assessed as residual activity using [gamma-33P]ATP as substrate at 1 uM", "procedure,_shortened": "as §2"}, "Homo sapiens": {"organism": "Homo sapiens", "test": "Inhibition of recombinant CK1 (unknown origin) assessed as residual activity using [gamma-33P]ATP as substrate at 1 uM", "procedure,_shortened": "as §2"}, "[8]": {"target": "Ephrin type-B receptor 1 (Homo sapiens) (UniProt P54762)", "test": "Inhibition of recombinant EPH-B1 (unknown origin) assessed as residual activity using [gamma-33P]ATP as substrate at 1 uM", "procedure,_shortened": "as §2"}, "[9]": {"target": "Serine/threonine-protein kinase Chk2 (Homo sapiens) (UniProt O96017)", "sequence (O96017 whole entry)": "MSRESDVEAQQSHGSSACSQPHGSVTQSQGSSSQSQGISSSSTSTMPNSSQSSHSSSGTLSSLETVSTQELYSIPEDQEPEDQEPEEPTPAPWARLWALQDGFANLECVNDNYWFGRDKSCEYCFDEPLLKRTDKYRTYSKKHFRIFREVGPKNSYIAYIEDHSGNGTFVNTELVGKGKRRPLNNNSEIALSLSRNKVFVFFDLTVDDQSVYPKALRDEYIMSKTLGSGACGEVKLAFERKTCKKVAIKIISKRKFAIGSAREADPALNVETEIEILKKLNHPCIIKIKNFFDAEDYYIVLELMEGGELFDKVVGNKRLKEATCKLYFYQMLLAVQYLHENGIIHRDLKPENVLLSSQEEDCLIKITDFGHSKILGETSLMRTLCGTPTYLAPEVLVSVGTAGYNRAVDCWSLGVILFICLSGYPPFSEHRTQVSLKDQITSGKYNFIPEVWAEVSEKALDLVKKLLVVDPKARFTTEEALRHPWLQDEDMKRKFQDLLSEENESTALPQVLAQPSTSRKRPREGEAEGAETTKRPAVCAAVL", "test": "Inhibition of recombinant CHK2 (unknown origin) assessed as residual activity using [gamma-33P]ATP as substrate at 1 uM", "procedure,_shortened": "as §2"}, "[10]": {"target": "Dual specificity protein kinase TTK (Homo sapiens) (UniProt P33981)", "sequence (P33981 whole entry)": "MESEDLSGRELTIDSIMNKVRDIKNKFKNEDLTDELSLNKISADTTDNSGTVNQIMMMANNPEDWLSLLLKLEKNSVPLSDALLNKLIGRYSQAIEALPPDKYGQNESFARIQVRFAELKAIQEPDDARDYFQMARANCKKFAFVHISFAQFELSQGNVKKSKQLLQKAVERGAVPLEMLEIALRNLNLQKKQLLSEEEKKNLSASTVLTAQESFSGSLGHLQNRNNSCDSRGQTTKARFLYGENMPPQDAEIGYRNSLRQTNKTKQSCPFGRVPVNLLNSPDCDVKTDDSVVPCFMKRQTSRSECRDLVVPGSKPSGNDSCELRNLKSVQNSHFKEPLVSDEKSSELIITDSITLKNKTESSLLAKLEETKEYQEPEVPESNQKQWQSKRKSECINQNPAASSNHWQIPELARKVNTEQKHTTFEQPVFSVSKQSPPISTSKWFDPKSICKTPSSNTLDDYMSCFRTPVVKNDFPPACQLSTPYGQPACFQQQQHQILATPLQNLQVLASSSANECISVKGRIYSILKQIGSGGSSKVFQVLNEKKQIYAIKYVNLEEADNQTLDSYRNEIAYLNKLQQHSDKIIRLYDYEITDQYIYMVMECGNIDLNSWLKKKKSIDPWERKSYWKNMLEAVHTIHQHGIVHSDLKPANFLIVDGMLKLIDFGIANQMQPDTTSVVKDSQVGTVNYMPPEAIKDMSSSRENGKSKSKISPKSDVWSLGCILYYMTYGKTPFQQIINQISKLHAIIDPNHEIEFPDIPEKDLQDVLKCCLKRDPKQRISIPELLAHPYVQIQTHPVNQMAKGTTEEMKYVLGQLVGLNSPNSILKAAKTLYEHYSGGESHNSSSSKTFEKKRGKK", "test": "Inhibition of recombinant TTK (unknown origin) assessed as residual activity using [gamma-33P]ATP as substrate at 1 uM", "procedure,_shortened": "as §1"}, "[11]": {"target": "Serine/threonine-protein kinase TAO1 (Homo sapiens) (UniProt Q7L7X3)", "test": "Inhibition of recombinant TAO1 (unknown origin) assessed as residual activity using [gamma-33P]ATP as substrate at 1 uM", "procedure,_shortened": "as §1"}, "[12]": {"target": "Homeodomain-interacting protein kinase 3 (Homo sapiens) (UniProt Q9H422)", "test": "Inhibition of recombinant HIPK3 (unknown origin) assessed as residual activity using [gamma-33P]ATP as substrate at 1 uM", "procedure,_shortened": "as §2"}, "[13]": {"target": "Serine/threonine-protein kinase pim-2 (Homo sapiens) (UniProt Q9P1W9)", "test": "Inhibition of recombinant PIM2 (unknown origin) assessed as residual activity using [gamma-33P]ATP as substrate at 1 uM", "procedure,_shortened": "as §3"}, "[14]": {"target": "Interleukin-1 receptor-associated kinase 1 (Homo sapiens) (UniProt P51617)", "test": "Inhibition of recombinant IRAK1 (unknown origin) assessed as residual activity using [gamma-33P]ATP as substrate at 1 uM", "procedure,_shortened": "as §2"}, "[15]": {"target": "High affinity nerve growth factor receptor (Homo sapiens) (UniProt P04629)", "test": "Inhibition of recombinant TRKA (unknown origin) assessed as residual activity using [gamma-33P]ATP as substrate at 1 uM", "procedure,_shortened": "as §1"}, "[16]": {"target": "5'-AMP-activated protein kinase catalytic subunit alpha-2 (Homo sapiens) (UniProt P54646)", "test": "Inhibition of recombinant AMPK (unknown origin) assessed as residual activity using [gamma-33P]ATP as substrate at 1 uM", "procedure,_shortened": "as §2"}, "[17]": {"target": "Serine/threonine-protein kinase 16 (Homo sapiens) (UniProt O75716)", "sequence (O75716 whole entry)": "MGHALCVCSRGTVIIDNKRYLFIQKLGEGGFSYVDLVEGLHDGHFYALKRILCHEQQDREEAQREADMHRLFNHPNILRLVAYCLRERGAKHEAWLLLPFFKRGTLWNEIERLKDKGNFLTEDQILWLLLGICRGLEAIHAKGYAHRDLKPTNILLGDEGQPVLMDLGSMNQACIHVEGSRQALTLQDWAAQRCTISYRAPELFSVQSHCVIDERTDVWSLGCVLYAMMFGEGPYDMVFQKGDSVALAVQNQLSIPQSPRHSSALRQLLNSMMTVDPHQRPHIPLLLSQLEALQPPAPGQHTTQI", "test": "Inhibition of recombinant MPSK1 (unknown origin) assessed as residual activity using [gamma-33P]ATP as substrate at 1 uM", "procedure,_shortened": "as §3"}, "[18]": {"target": "Dual specificity mitogen-activated protein kinase kinase 6 (Homo sapiens) (UniProt P52564)", "test": "Inhibition of recombinant MKK6 (unknown origin) assessed as residual activity using [gamma-33P]ATP as substrate at 1 uM", "procedure,_shortened": "as §3"}, "[19]": {"target": "Serine/threonine-protein kinase PAK 6 (Homo sapiens) (UniProt Q9NQU5)", "sequence (Q9NQU5 whole entry, looked up)": "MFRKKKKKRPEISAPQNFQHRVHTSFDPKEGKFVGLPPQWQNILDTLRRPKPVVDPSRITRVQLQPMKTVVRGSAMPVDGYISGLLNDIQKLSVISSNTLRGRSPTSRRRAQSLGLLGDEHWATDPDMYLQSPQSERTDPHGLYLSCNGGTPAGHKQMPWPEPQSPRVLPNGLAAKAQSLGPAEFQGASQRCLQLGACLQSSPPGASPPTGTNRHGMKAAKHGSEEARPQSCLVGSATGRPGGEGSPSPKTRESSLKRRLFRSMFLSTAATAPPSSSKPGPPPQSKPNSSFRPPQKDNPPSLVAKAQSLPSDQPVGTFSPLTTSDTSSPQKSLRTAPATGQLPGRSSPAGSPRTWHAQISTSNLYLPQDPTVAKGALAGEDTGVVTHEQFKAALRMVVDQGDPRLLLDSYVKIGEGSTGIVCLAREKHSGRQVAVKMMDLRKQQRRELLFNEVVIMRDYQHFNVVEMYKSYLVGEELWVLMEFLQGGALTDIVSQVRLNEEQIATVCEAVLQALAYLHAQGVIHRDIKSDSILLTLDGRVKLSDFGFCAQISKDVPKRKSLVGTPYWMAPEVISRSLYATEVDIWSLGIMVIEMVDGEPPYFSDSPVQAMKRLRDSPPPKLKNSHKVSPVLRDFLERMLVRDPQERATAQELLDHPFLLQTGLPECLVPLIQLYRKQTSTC", "test": "Inhibition of recombinant PAK6 (unknown origin) assessed as residual activity using [gamma-33P]ATP as substrate at 1 uM", "procedure,_shortened": "as §3"}, "[20]": {"target": "Ephrin type-B receptor 4 (Homo sapiens) (UniProt P54760)", "test": "Inhibition of recombinant EPH-B4 (unknown origin) assessed as residual activity using [gamma-33P]ATP as substrate at 1 uM", "procedure,_shortened": "as §2"}, "[21]": {"target": "Ephrin type-A receptor 2 (Homo sapiens) (UniProt P29317)", "test": "Inhibition of recombinant EPH-A2 (unknown origin) assessed as residual activity using [gamma-33P]ATP as substrate at 1 uM", "procedure,_shortened": "as §2"}, "[22]": {"target": "NUAK family SNF1-like kinase 1 (Homo sapiens) (UniProt O60285)", "test": "Inhibition of recombinant NUAK1 (unknown origin) assessed as residual activity using [gamma-33P]ATP as substrate at 1 uM", "procedure,_shortened": "as §3"}, "[23]": {"target": "Receptor tyrosine-protein kinase erbB-4 (Homo sapiens) (UniProt Q15303)", "sequence (Q15303 whole entry)": "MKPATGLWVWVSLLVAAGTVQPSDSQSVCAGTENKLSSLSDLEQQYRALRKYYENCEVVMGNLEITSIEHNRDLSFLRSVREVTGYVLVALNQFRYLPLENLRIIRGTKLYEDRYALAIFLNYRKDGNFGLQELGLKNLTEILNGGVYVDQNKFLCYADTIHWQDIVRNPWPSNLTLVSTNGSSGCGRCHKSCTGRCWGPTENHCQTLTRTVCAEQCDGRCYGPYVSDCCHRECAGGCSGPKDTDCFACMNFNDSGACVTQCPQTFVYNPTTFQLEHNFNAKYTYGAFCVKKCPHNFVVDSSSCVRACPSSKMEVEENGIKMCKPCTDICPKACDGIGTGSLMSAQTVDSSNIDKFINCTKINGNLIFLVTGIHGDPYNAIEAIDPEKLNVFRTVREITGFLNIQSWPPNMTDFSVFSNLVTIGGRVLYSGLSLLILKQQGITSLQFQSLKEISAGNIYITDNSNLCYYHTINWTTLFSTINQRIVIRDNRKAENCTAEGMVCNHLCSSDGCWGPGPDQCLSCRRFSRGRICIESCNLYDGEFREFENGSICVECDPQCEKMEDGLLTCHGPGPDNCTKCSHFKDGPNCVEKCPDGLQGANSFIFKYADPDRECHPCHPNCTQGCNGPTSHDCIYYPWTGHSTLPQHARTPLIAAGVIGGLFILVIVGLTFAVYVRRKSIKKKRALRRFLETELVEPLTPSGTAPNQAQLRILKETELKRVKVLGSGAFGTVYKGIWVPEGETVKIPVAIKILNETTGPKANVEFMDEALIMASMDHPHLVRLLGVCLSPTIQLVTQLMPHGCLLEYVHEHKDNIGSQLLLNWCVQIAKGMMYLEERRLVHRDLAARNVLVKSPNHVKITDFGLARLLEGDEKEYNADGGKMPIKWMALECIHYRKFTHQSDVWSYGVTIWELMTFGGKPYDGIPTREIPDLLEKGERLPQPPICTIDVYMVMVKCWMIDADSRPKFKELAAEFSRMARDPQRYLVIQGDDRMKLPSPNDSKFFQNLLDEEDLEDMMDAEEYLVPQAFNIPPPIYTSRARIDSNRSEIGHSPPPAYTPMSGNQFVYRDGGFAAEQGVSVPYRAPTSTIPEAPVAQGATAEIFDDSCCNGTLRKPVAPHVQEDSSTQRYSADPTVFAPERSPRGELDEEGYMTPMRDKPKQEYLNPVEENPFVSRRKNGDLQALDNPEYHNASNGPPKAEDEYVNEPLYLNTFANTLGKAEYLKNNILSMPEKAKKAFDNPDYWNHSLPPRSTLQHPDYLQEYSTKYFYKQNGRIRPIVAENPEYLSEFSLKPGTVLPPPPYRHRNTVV", "test": "Inhibition of recombinant HER4 (unknown origin) assessed as residual activity using [gamma-33P]ATP as substrate at 1 uM", "procedure,_shortened": "as §2"}, "[24]": {"target": "Mitogen-activated protein kinase 8 (Homo sapiens) (UniProt P45983)", "test": "Inhibition of recombinant JNK1 (unknown origin) assessed as residual activity using [gamma-33P]ATP as substrate at 1 uM", "procedure,_shortened": "as §3"}, "[25]": {"target": "Mitogen-activated protein kinase kinase kinase 5 (Homo sapiens) (UniProt Q99683)", "test": "Inhibition of recombinant ASK1 (unknown origin) assessed as residual activity using [gamma-33P]ATP as substrate at 1 uM", "procedure,_shortened": "as §2"}, "[26]": {"target": "Serine/threonine-protein kinase PAK 5 (Homo sapiens) (UniProt Q9P286)", "test": "Inhibition of recombinant PAK5 (unknown origin) assessed as residual activity using [gamma-33P]ATP as substrate at 1 uM"}},
  "data": [
    {"smiles": "CC[C@@H](CO)Nc1nc(NC(=N)N)c2ncn(C(C)C)c2n1", "values": [
      {"measurement": "Activity", "setting": "[1]", "result": 32, "unit": "%"},
      {"measurement": "Activity", "setting": "[2]", "result": 94, "unit": "%"},
      {"measurement": "Activity", "setting": "[3]", "result": 18, "unit": "%"},
      {"measurement": "Activity", "setting": "[4]", "result": 29, "unit": "%"},
      {"measurement": "Activity", "setting": "[5]", "result": 62, "unit": "%"},
      {"measurement": "Activity", "setting": "[6]", "result": 59, "unit": "%"},
      {"measurement": "Activity", "setting": "[7]", "result": 76, "unit": "%"},
      {"measurement": "Activity", "setting": "Homo sapiens", "result": 21, "unit": "%"},
      {"measurement": "Activity", "setting": "[8]", "result": 7, "unit": "%"},
      {"measurement": "Activity", "setting": "[9]", "result": 42, "unit": "%"},
      {"measurement": "Activity", "setting": "[10]", "result": 32, "unit": "%"},
      {"measurement": "Activity", "setting": "[11]", "result": 9, "unit": "%"},
      {"measurement": "Activity", "setting": "[12]", "result": 24, "unit": "%"},
      {"measurement": "Activity", "setting": "[13]", "result": 91, "unit": "%"},
      {"measurement": "Activity", "setting": "[14]", "result": 17, "unit": "%"},
      {"measurement": "Activity", "setting": "[15]", "result": 28, "unit": "%"},
      {"measurement": "Activity", "setting": "[16]", "result": 22, "unit": "%"},
      {"measurement": "Activity", "setting": "[17]", "result": 28, "unit": "%"},
      {"measurement": "Activity", "setting": "[18]", "result": 88, "unit": "%"},
      {"measurement": "Activity", "setting": "[19]", "result": 17, "unit": "%"},
      {"measurement": "Activity", "setting": "[20]", "result": 6, "unit": "%"},
      {"measurement": "Activity", "setting": "[21]", "result": 17, "unit": "%"},
      {"measurement": "Activity", "setting": "[22]", "result": 7, "unit": "%"},
      {"measurement": "Activity", "setting": "[23]", "result": 29, "unit": "%"},
      {"measurement": "Activity", "setting": "[24]", "result": 78, "unit": "%"},
      {"measurement": "Activity", "setting": "[25]", "result": 81, "unit": "%"},
      {"measurement": "Activity", "setting": "[26]", "result": 15, "unit": "%"}
    ]},
    {"smiles": "CC[C@H](CO)Nc1nc(NC(=N)N)c2ncn(C(C)C)c2n1", "values": [
      {"measurement": "Activity", "setting": "[1]", "result": 49, "unit": "%"},
      {"measurement": "Activity", "setting": "[2]", "result": 94, "unit": "%"},
      {"measurement": "Activity", "setting": "[3]", "result": 16, "unit": "%"},
      {"measurement": "Activity", "setting": "[4]", "result": 38, "unit": "%"},
      {"measurement": "Activity", "setting": "[5]", "result": 68, "unit": "%"},
      {"measurement": "Activity", "setting": "[6]", "result": 58, "unit": "%"},
      {"measurement": "Activity", "setting": "[7]", "result": 74, "unit": "%"},
      {"measurement": "Activity", "setting": "Homo sapiens", "result": 15, "unit": "%"},
      {"measurement": "Activity", "setting": "[8]", "result": 8, "unit": "%"},
      {"measurement": "Activity", "setting": "[9]", "result": 59, "unit": "%"},
      {"measurement": "Activity", "setting": "[10]", "result": 40, "unit": "%"},
      {"measurement": "Activity", "setting": "[11]", "result": 9, "unit": "%"},
      {"measurement": "Activity", "setting": "[12]", "result": 38, "unit": "%"},
      {"measurement": "Activity", "setting": "[13]", "result": 88, "unit": "%"},
      {"measurement": "Activity", "setting": "[14]", "result": 26, "unit": "%"},
      {"measurement": "Activity", "setting": "[15]", "result": 24, "unit": "%"},
      {"measurement": "Activity", "setting": "[16]", "result": 29, "unit": "%"},
      {"measurement": "Activity", "setting": "[17]", "result": 36, "unit": "%"},
      {"measurement": "Activity", "setting": "[18]", "result": 72, "unit": "%"},
      {"measurement": "Activity", "setting": "[19]", "result": 26, "unit": "%"},
      {"measurement": "Activity", "setting": "[20]", "result": 6, "unit": "%"},
      {"measurement": "Activity", "setting": "[21]", "result": 22, "unit": "%"},
      {"measurement": "Activity", "setting": "[22]", "result": 8, "unit": "%"},
      {"measurement": "Activity", "setting": "[23]", "result": 27, "unit": "%"},
      {"measurement": "Activity", "setting": "[24]", "result": 88, "unit": "%"},
      {"measurement": "Activity", "setting": "[25]", "result": 100, "unit": "%"},
      {"measurement": "Activity", "setting": "[26]", "result": 18, "unit": "%"}
    ]}
  ]
}
